OX1R antag-1: antagonists of human orexin 1 receptor (OX1R); Orexin/Hypocretin receptor type 1 (Homo sapiens), O43613; OX1R-expressing cells, FRET antagonist read-out; inhibition, % at 6.6 µM; 330,000 compounds, 1.8% hits; in the data active = inhibition mostly above about 38%, no sharp cut-off; inactive = mostly below about 40%;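 also: 0% = agonist challenge alone and 100% = reference antagonist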
Target sequence (O43613 whole entry, looked up): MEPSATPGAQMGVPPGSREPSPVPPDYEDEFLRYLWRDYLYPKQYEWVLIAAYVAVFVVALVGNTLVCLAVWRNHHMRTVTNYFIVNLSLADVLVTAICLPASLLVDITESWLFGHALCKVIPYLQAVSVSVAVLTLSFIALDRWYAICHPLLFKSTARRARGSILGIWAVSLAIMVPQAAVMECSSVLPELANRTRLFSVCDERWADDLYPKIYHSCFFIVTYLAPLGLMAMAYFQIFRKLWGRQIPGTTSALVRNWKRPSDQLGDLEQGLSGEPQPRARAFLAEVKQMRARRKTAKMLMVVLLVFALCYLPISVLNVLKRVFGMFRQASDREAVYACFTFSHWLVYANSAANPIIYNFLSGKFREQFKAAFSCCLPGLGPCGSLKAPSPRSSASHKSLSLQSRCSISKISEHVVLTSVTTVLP
OX1R antag-2: OX1R (HCRTR1) antagonists, primary screen, fluorescence, CHO/OX1R cells, Fluo-8 calcium, orexin A; 330,000 compounds, 0.43% hits; AID 434989, 2010; Orexin/Hypocretin receptor type 1 (Homo sapiens), O43613; inhibition, % at 5 µM; Fluo-8 calcium fluorescence;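 active = inhibition above its plate's threshold, mean inhibition of all tested compounds on the plate plus 3 SD, cut at about 37% in these data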;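 also: 0% = orexin A challenge wells and 100% = SB-334867-A antagonist wells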
TAAR1 antagonist: human TAAR1 antagonists, primary screen, Fluo-8 calcium fluorescence, CHO RD-HGA16 cells; antagonist; Trace amine-associated receptor 1 (Homo sapiens), Q96RJ0; inhibition, % at 3 µM; 360,000 compounds, 1.5% hits; AID 624466, 2012;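 active = inhibition above a per-plate cutoff, the mean inhibition of test compounds on that plate plus 3 SD, cut at about 49% in these data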;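 also: 0% = DMSO plus EC80 beta-PEA response and 100% = DMSO alone without agonist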
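Assay system: CHO-derived RD-HGA16 cells stably expressing human TAAR1 plus Gα16. Timing: 140 s kinetic read after compound, 140 s after agonist. Technique: kinetic Fluo-8 calcium fluorescence measurement. Measure: % inhibition of agonist calcium response.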
CHO parental Ca: ATP-evoked calcium signal inhibitors, parental CHO, primary screen, counter-screen for OX1R antagonist project, cell-based, fluorescence, Fluo-8 calcium dye; AID 463079, 2010; 330,000 compounds, 0.63% hits; inhibition, % at 5.6 µM; parental CHO-K1, ATP-induced calcium, Fluo-8 fluorescence;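 active = inhibition above that plate's mean sample inhibition plus 3 SD, cut at about 26% in these data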;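 also: 0% = ATP-challenged DMSO wells and 100% = DMSO wells without ATP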
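test system = CHO parental line | reagent = ATP stimulus | measured by = intracellular calcium via Fluo-8 no-wash fluorescent dye | control set = ATP and no-ATP DMSO wells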
TAAR1 ag: human TAAR1 agonists, primary screen, Fluo-8 calcium fluorescence, CHO RD-HGA16 cells | 360,000 compounds, 0.99% hits | vehicle wells 0%, saturating PEA agonist 100% | Trace amine-associated receptor 1 (Homo sapiens), Q96RJ0 | activation, % at 3 µM | AID 624467, 2012;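 active = activation above the mean activation of all test compounds in the run plus 3 SD, cut at about 38% in these data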
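Signal – calcium-sensitive Fluo-8 signal, excitation 470-495, emission 515-575 nm · System – RD-HGA16 (CHO) cells co-expressing Gα16 and hTAAR1 · Incubation – 17-24 h seeding, 75 min 37 °C dye, 30 min RT · Compound dosing – 3 µM single concentration · Repeats – no replicates (n 1)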
OX1R HTRF conf: OX1R (HCRTR1) antagonists, confirmation, cell-based, HTRF. shares compounds with OX1R antag-1. OX1R-expressing cells, HTRF antagonist assay. inhibition, % at 6.6 µM. 1,800 compounds, 49% hits; in the data active = inhibition above about 55%;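 also: CHO cells expressing OX1R stimulated with orexin A at about EC80; 0% = agonist challenge alone and 100% = reference antagonist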
CHO-K1 HTRF: signal inhibition in parental CHO-K1 cells, counter-screen for OX1R antagonist project, cell-based, HTRF. shares compounds with OX1R antag-1. HTRF counterscreen. inhibition, % at 6.6 µM. 1,800 compounds, 48% hits; in the data active = inhibition above about 17%;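 also: 0% = agonist challenge with vehicle and 100% = vehicle alone without agonist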
* marks the source's active call; other numbers are inactive results; . = no result shown. This is a sample that favours compounds with a hit; in the whole collection about 4% have one here.

SMILES	OX1R antag-1	OX1R antag-2	TAAR1 antagonist	CHO parental Ca	TAAR1 ag	OX1R HTRF conf	CHO-K1 HTRF
CCOC1=C2[C@@H](CN(S(=O)(=O)c3ccc(C)cc3)[C@H]2c2ccccc2F)[C@H]2C(=O)N(CC)C(=O)[C@H]2C1	.	.	-11	.	-1	.	.
CSC1=N/C(=C/c2ccc(-n3cncn3)cc2)C(=O)N1	86*	-11	-5	-4	-1	35	25*
COc1ccc(NC(=O)C[C@H]2C(=O)N(C3CCCCC3)C[C@@H]2C)cc1	.	.	-20	.	0	.	.
NC(=O)C1CCN(C(=O)COc2ccc3ccccc3c2)CC1	14	-2	-25	8	3	.	.
CCOC(=O)C1=C(C)Nc2ccccc2N=C1N	25	8	-6	-9	1	.	.
C=CCCC1CN(Cc2ccc(OC)cc2)S(=O)(=O)c2c(F)cccc2O1 (stereo not drawn)	.	.	18	.	1	.	.
COc1ccc2nc3sc(C(=O)NCCCN4CCc5ccccc5C4)cc3cc2c1	80*	-18	-7	-20	3	29	20*
COc1ccc(-n2nc(C(=O)NCC(=O)NCC3COc4ccccc4O3)c3ccccc3c2=O)c(OC)c1 (stereo not drawn)	35	-5	7	-6	2	.	.
Cc1nonc1CC(=O)NC1CCCc2c1cnn2-c1ccc(F)cc1F (stereo not drawn)	1	1	6	-1	0	.	.
CCOC(=O)N1CCC(NC(=S)Nc2ccc3nc(N4CCN(CC)CC4)cc(C)c3c2)CC1	7	-23	-13	-16	-6	.	.
O=C(c1ccccc1Cl)N1CCSCCS1(=O)=O	.	.	-1	.	6	.	.
O=C(N/C(=C\c1ccc(Cl)cc1)C(=O)N1CCOCC1)c1ccc([N+](=O)[O-])cc1	44	-6	-15	-6	1	.	.
CN(CCO)c1ccc([N+](=O)[O-])cc1C(=O)O	80*	1	2	2	6	21	25*
CC(C)NC(=O)c1ccc2c(c1)S(=O)(=O)c1ccccc1C2=O	153*	-4	6	-10	13	47	63*
O=C1c2c([N+](=O)[O-])cc([N+](=O)[O-])cc2S(=O)N1Cc1ccccc1 (stereo not drawn)	105*	-22	4	-7	15	40	86*
O=C(NC1CC1)c1ccc(-c2nc3ccccc3s2)s1	113*	21	11	-15	3	84*	12
CC(C)N(C(=O)Nc1ccc2nsnc2c1)C(C)C	143*	-15	-23	-15	1	31	31*
COc1cc(NC(=O)c2cc(-c3ccccc3)on2)cc(OC)c1OC	26	-23	29	-25	9	.	.
O=[n+]1c2c(n([O-])c3cc(F)c(F)cc31)CCCC2	129*	-15	24	-11	0	39	77*
COc1cc2c(cc1O)CC[n+]1cc3c(OC)c(OC)ccc3cc1-2	77*	-5	-20	-12	10	42	37*
CC(Nc1nc(-c2ccncc2)nc2ccccc12)c1ccccc1 (stereo not drawn)	14	-20	0	-34	8	.	.
Cc1ccccc1Nc1nn2c(=O)c3ccccc3nc2s1	31	-28	-1	-18	13	.	.
CC(=O)Nc1ccc2nc3ccccc3nc2c1	134*	-5	-34	-3	1	110*	65*
O=c1ccnc(Sc2ncccc2[N+](=O)[O-])[nH]1	92*	-30	-7	-1	10	49	47*
Cn1nnnc1Sc1ccc(C(=O)O)cc1[N+](=O)[O-]	90*	-9	-17	-5	3	37	54*
SMILES	OX1R antag-1	OX1R antag-2	TAAR1 antagonist	CHO parental Ca	TAAR1 ag	OX1R HTRF conf	CHO-K1 HTRF
COc1ccc(NC(=O)N2CCNC(=O)C2CC(=O)Nc2ccc(F)cc2)cc1 (stereo not drawn)	9	-8	-3	-7	2	.	.
COc1cc(Cl)c(S(=O)(=O)NCc2cccnc2)cc1Cl	-9	-17	-11	-9	12	.	.
Cc1ccccc1NC(=O)CSc1nnc2ccc(-c3ccncc3)nn12	79*	-18	-41	-14	1	30	36*
CCN(CC)CCn1c2ccccc2c2n[nH]c(=S)nc21	20	-20	-8	-14	5	.	.
[O-][n+]1onc2c1CCc1nnc(-c3ccccc3)cc1-2	151*	-18	0	-21	4	39	70*
CC[C@H](C)Cc1cn([C@@H](CCCN=C(NC(=O)OC(C)(C)C)NC(=O)OC(C)(C)C)C(=O)NCCCCCCCCCCC(=O)N2CCN(C(=O)OC(C)(C)C)CC2)nn1	8	-28	.	-18	.	.	.
COC(=O)[C@]12C[C@H](CC(=O)NCCc3ccccc3OC)C(=O)N(CCC3=CCCCC3)C1=C[C@H](C(C)(C)C)O[C@@H]2C	.	.	-4	.	27	.	.
CCn1c(SCC(=O)N2CCCc3ccccc32)nnc1-c1c[nH]c2ccccc12	36	-1	22	-22	5	.	.
CC(=O)N1C(=O)c2cccc3cccc(c23)C(=O)N1C(C)=O	116*	-14	.	-1	.	41	65*
CN1CCN(Cc2c(O)ccc3cc(-c4ccccn4)c(=O)oc23)CC1	81*	-16	-16	-22	2	49	33*
CCCNC(=O)C(Cc1ccccc1)NS(=O)(=O)c1cccc2nsnc12 (stereo not drawn)	126*	-9	-10	-23	4	38	27*
Cc1cc(=O)n2[nH]c(=O)c(N=Nc3ccccc3)c2[nH]1	126*	-3	-14	-5	6	49	58*
CC1CCCCC1NC(=O)CN(C)S(=O)(=O)c1cccc2nsnc12 (stereo not drawn)	84*	-20	-2	-4	17	29	24*
CCOC(=O)c1cccc(NC(=O)CCCn2c(=O)c3cccn3c3cccnc32)c1	80*	-9	-13	-23	0	80*	8
COC(=O)C1=C(C)N(Cc2ccc(Cl)cc2)C(=S)NC1c1ccc(Br)cc1 (stereo not drawn)	.	.	6	.	0	.	.
COc1cc(C(=O)NCc2cc3ccccc3n2C)cc(OC)c1OC	29	-26	-14	-28	7	.	.
Cc1cc(C)n(C(=O)CCCn2nc(C)c([N+](=O)[O-])c2C)n1	14	-5	0	-8	1	.	.
C(=C\c1ccc2ccccc2n1)/c1ccccc1	-1	-15	-36	-28	2	.	.
O=S1(=O)[C@H]2C[C@H](CO)O[C@@]2(CO)CN1Cc1ccc(-c2ccc(F)cc2)cc1	8	6	14	-4	9	.	.
CCN(CC(=O)NC(C)(C)C)C(=O)c1cccc(S(=O)(=O)N2CC3(C)CC2CC(C)(C)C3)c1 (stereo not drawn)	.	.	-21	.	1	.	.
Cc1cc2c(ccc3c2no[n+]3[O-])nn1	166*	-10	-3	-6	-1	51	76*
